Assay [1] has as its target Epidermal growth factor receptor (Homo sapiens, UniProt P00533). Briefly: Inhibition of Epidermal growth factor receptor.
A short description of assay [2]: Inhibition of PKA kinase. More on the design: species or system Bos taurus. Summed up:
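Bovine heart PKA (2 units) with 500 ng GST-TK fusion substrate and 25 μM [32P]ATP, in 50 mM Tris pH 7.5, 10 mM MgCl2. Incubated 1 h at 30 °C. Read-out by TCA precipitation.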

A short description of assay [3]: Inhibition of Mitogen-activated protein kinase. Details: species or system Xenopus laevis.
Assay [4] has as its target Protein kinase C (PKC). As to the kind of experiment: Inhibition of rat brain PKC kinase. Summed up:
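Commercial PKC assay system run at 20 μM ATP. Read-out by spotting onto p81 phosphocellulose.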

The target of assay [5] is Cyclin-dependent kinase 4/cyclin D1 (Homo sapiens, UniProt P11802). Briefly: Inhibition of Cyclin-dependent kinase 4-cyclin D1. It is filed as protein-complex assay.
Assay [6] addresses Cyclin-dependent kinase 1/cyclin B1 (Homo sapiens, UniProt P06493). It is filed as protein-complex assay.
Assay [7] deals with Cyclin-dependent kinase 2/cyclin E (Homo sapiens, UniProt P24941). Briefly: Inhibition of Cyclin-dependent kinase 2-cyclin E. It is filed as protein-complex assay.
In assay [8] the target is Cyclin-dependent kinase 2/cyclin A (Homo sapiens, UniProt P24941). Briefly: Inhibition of Cyclin-dependent kinase 2-cyclin A. It is filed as protein-complex assay.
The test system of assay [9] is MIA PaCa-2. As to the kind of experiment: cells. To be noted: Homo sapiens.
Assay [10] deals with PC-3. As to the kind of experiment: cells. Conditions: Homo sapiens.
Assay [11] in a line: Inhibition of Cyclin-dependent kinase 1-cyclin A. More on the design: species or system Homo sapiens.
Assay [12] concerns A2780. As to the kind of experiment: cells. Conditions: Homo sapiens.
For assay [13], the system named is HCT-116. Briefly: cells. To be noted: Homo sapiens.

Epidermal growth factor receptor, sequence (P00533 whole entry): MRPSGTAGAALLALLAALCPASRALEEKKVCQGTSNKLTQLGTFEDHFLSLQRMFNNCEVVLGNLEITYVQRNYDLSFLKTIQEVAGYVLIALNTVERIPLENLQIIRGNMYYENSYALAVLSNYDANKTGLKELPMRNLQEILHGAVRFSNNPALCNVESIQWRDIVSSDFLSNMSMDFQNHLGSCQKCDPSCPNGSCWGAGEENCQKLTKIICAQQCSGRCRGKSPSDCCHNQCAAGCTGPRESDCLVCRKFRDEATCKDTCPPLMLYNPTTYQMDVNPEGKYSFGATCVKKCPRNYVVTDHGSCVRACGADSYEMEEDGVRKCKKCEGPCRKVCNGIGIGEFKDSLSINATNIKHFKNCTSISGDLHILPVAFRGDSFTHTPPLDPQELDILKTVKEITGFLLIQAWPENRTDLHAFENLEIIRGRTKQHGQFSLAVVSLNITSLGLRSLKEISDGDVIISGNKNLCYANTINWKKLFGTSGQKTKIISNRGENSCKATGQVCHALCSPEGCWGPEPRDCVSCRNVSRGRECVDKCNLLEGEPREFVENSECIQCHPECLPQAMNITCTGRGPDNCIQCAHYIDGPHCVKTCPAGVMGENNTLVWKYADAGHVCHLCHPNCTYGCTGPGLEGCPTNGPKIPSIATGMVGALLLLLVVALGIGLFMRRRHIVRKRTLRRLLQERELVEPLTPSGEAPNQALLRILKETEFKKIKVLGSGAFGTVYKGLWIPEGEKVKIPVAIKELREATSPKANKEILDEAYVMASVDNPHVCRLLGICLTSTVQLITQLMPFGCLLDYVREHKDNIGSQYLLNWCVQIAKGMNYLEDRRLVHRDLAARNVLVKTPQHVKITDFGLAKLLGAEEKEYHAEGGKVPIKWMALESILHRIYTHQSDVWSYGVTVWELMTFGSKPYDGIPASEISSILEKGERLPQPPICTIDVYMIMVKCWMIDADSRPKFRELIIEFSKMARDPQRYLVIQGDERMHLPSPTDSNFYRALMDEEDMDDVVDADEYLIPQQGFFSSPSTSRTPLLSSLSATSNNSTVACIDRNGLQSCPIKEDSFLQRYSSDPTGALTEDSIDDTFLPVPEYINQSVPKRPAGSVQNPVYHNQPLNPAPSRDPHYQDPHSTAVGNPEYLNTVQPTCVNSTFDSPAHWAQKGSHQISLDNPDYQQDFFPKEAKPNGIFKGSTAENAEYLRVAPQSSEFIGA
Cyclin-dependent kinase 1/cyclin B1, sequence (P06493 whole entry): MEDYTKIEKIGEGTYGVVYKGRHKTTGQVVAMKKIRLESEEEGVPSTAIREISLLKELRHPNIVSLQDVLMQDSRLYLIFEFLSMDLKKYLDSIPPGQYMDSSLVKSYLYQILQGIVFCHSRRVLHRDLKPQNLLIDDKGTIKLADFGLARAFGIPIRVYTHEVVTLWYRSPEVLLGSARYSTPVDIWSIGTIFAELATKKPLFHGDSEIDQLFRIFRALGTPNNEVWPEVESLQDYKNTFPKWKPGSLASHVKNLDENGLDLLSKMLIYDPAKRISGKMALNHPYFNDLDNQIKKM
Cyclin-dependent kinase 1/cyclin B1, sequence (P14635 whole entry, further chain): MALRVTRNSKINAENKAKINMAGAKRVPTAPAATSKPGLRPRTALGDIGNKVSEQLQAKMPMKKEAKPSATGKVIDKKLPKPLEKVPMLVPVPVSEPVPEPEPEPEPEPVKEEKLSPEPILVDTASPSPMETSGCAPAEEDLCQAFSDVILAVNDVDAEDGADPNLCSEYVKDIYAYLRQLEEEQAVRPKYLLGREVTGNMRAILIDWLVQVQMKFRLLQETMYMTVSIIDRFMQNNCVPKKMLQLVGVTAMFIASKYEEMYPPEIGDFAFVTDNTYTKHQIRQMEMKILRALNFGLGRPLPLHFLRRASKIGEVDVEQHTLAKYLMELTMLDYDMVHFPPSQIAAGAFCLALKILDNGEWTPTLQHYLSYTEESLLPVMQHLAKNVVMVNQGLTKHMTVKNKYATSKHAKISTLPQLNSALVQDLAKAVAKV
Cyclin-dependent kinase 4/cyclin D1, sequence (P11802 whole entry): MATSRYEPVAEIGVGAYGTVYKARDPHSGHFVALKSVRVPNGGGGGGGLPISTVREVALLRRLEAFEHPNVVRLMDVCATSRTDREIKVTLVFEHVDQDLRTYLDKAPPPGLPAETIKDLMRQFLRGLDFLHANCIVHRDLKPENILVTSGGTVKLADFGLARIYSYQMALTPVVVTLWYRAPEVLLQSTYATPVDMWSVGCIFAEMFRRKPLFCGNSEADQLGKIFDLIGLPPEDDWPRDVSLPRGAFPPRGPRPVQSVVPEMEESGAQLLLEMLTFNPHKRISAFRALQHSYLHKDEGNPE
Cyclin-dependent kinase 4/cyclin D1, sequence (P24385 whole entry, further chain): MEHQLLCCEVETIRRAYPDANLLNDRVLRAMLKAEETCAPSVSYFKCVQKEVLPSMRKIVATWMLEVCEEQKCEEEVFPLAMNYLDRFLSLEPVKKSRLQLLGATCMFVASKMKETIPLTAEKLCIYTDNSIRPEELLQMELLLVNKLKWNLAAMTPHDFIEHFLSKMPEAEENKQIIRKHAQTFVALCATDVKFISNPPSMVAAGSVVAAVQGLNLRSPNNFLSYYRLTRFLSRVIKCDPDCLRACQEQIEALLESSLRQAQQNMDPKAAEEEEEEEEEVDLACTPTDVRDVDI

For the compound `CN1CC[C@H](c2c(O)cc(O)c3c(=O)cc(Oc4ccccc4Cl)oc23)[C@H](O)C1`, the IC50 (usually the concentration that gives 50% inhibition) was above 50 µM in [1], above 50 µM in assay [2], above 25 µM in [3] and above 50 µM in assay [4].

For `CN1CCC(c2c(O)cc(O)c3c(=O)cc(Sc4ccccc4)oc23)C(O)C1` (racemic), the IC50 is 4.1 µM in assay [5], 0.44 µM in assay [6] and 6.59 µM in [7].

Turning to `CN1CCC(c2c(O)cc(O)c3c(=O)cc(SC(C)(C)C)oc23)C(O)C1` (racemic), the 50% inhibitory concentration (IC50) amounted to 2.07 µM in assay [5], 0.08 µM in assay [6] and 1.07 µM in [7].

Take `CN1CCC(c2c(O)cc(O)c3c(O)c/c(=N\c4ccccc4)oc23)C(O)C1` (racemic): the values for the IC50 in assay [5], in [6] and in assay [7] were above 25 µM, 16.3 µM and above 25 µM, respectively.

In the case of `CN1CCC(c2c(O)cc(O)c3c(=O)cc(N4CCCCC4)oc23)C(O)C1` (racemic), the half-maximal inhibitory concentration (IC50) was determined as 3.7 µM in [5], 2.5 µM in assay [6] and 9.69 µM in [7].

Regarding `Cc1cc(C)nc(Sc2cc(=O)c3c(O)cc(O)c(C4CCN(C)CC4O)c3o2)n1` (racemic), the IC50 in assay [5] came out at 82.5 µM; in [6], 6.4 µM; in assay [7] it was 40.4 µM.

On to `CCSc1cc(=O)c2c(O)cc(O)c(C3CCN(C)CC3O)c2o1` (racemic), for which the IC50 in [5] came out at 2.06 µM; in assay [6] it was 0.46 µM; in [7] it was 3.93 µM.

With `CN1CC[C@H](c2c(O)cc(O)c3c(=O)cc(Sc4ccccc4Cl)oc23)[C@H](O)C1` (stereo in doubt; 16), the IC50 in assay [1] is above 50 µM; in assay [8] it was 1.5 µM; in [9], 0.03 µM; in assay [10], 0.02 µM; in assay [5], 16.2 µM; in [2] it was above 50 µM. Moreover, the IC50 in [11] is 0.16 µM; in assay [12] it was 0.87 µM; in assay [3] it was above 25 µM; in [6] it was 0.11 µM; in assay [7], 2.1 µM; in assay [4], 16.1 µM. The IC50 in assay [13] was 0.21 µM.

In the case of `CN1CC[C@H](c2c(O)cc(O)c3c(=O)cc(Sc4ccccc4Cl)oc23)[C@H](O)C1` (stereo in doubt; 21), the figures for the 50% inhibitory concentration (IC50) in assay [5], in assay [6] and in assay [7] were above 25 µM, 6.1 µM and 4.4 µM, respectively.

In the case of `CN1CC[C@H](c2c(O)cc(O)c3c(=O)cc(-c4ccccc4Cl)oc23)[C@H](O)C1` [ALVOCIDIB], the half-maximal inhibitory concentration (IC50) in assay [2] is above 50 µM; in [11], 0.05 µM; in assay [3], 19 µM; in [4], 14 µM.

As for `COC(=O)[C@@]1(Cc2ccc(O)c(CC=C(C)C)c2)OC(=O)C(O)=C1c1ccc(O)cc1` [BUTYROLACTONE I], the IC50 in assay [1] was determined as 590 µM; in [5], 1000 µM; in assay [2], 260 µM; in [3] it was 94 µM; in assay [4], 160 µM.

Regarding `Cn1cnc2c(NCc3ccccc3)nc(NCCO)nc21` [OLOMOUCINE], the figures for the IC50 in assay [2], in assay [3] and in assay [4] were 2000 µM, 30 µM and 1000 µM, respectively.
